The text below walks through data of ChEMBL document CHEMBL1828592, “Synthesis and anti-microbial activity of some 1- substituted amino-4,6-dimethyl-2-oxo-pyridine-3-carbonitrile derivatives” (2011).

One test relates to Pseudomonas aeruginosa. As to the kind of experiment: Antibacterial activity against Pseudomonas aeruginosa RCMB 000102 at 10 mg/ml after 24 hrs by diffusion agar technique. It counts as functional. As to conditions: for zone of inhibition at 10000 µg/mL: RCMB 000102, 24 h, read-out: IZ. The essentials: (§1)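 Agar well diffusion: 24 h bacterial culture pellets (approx. 10^4–10^6 CFU/mL) spread on nutrient agar, pH 7.0. Wells (6 mm) loaded with 100 μL sample at 10 mg/mL in DMSO; DMSO control. Incubated 37 °C, 24 h. Inhibition zone (mm, beyond well) measured three times by caliper and averaged; three runs per strain; mean ± SD.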

Another test relates to Candida albicans. The experiment in a line: Antifungal activity against Candida albicans RCMB 005002 at 10 mg/ml after 3 to 4 days by agar well diffusion method. The test is classed as functional. Conditions: for zone of inhibition at 10000 µg/mL: read-out: IZ. The essentials: (§2)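 Patient-isolated fungi, purified by single-spore isolation, were grown 3–4 days in Sabouraud dextrose broth to about 10^5 CFU/mL. 0.1 mL was spread on Sabouraud dextrose agar. Wells were sealed at the bottom with 0.8% soft agar and loaded with 100 μL sample (10 mg/mL, DMSO); DMSO was the control. Incubated 30 °C, 3–4 days. Zone read three times by caliper and averaged; mean ± SD.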

Another test deals with Escherichia coli. As to the kind of experiment: Antibacterial activity against Escherichia coli RCMB 000103 at 10 mg/ml after 24 hrs by diffusion agar technique. It counts as functional. Conditions: for zone of inhibition at 10000 µg/mL: RCMB 000103, 24 h, read-out: IZ. The essentials:
as §1

Test [1] concerns Syncephalastrum racemosum. As to the kind of experiment: Antifungal activity against Syncephalastrum racemosum RCMB 005003 at 10 mg/ml after 3 to 4 days by agar well diffusion method. The test is classed as functional, organism-based. Summed up:
as §2

The test system of another test is Staphylococcus aureus. As to the kind of experiment: Antibacterial activity against Staphylococcus aureus RCMB 000106 at 10 mg/ml after 24 hrs by diffusion agar technique. It counts as functional. As to conditions: for zone of inhibition at 10000 µg/mL: RCMB 000106, 24 h, read-out: IZ. Summed up: as §1
A further test relates to Aspergillus fumigatus. As to the kind of experiment: Antifungal activity against Aspergillus fumigatus RCMB 002003 at 10 mg/ml after 3 to 4 days by agar well diffusion method. The test is classed as functional. As to conditions: for zone of inhibition at 10000 µg/mL: read-out: IZ. The essentials:
as §2

A further test deals with Bacillus subtilis. The experiment in a line: Antibacterial activity against Bacillus subtilis RCMB 000107 at 10 mg/ml after 24 hrs by diffusion agar technique. Conditions: for zone of inhibition at 10000 µg/mL: RCMB 000107, 24 h, read-out: IZ. It counts as functional. The essentials:
as §1

The next test concerns Geotrichum candidum. As to the kind of experiment: Antifungal activity against Geotrichum candidum RCMB 052006 at 10 mg/ml after 3 to 4 days by agar well diffusion method. Conditions: for zone of inhibition at 10000 µg/mL: read-out: IZ. The test is classed as functional. Summed up:
as §2

Calls of active or inactive are those of the source. The calls are words filed in the database; no cut-off is given here.

For the molecule `Cc1cc(C)n(NC(=O)C(=O)CC(=O)c2cc3ccccc3o2)c(=O)c1C#N`, the “inhibition zone (IZ)” value (in the test on Pseudomonas aeruginosa; in the test with Candida albicans; in test [1]; in the test on Aspergillus fumigatus; with Geotrichum candidum) was “inactive” throughout. The figures for the zone of inhibition at 10000 µg/mL in the test on Escherichia coli, with Staphylococcus aureus and with Bacillus subtilis were 7.4 mm, 20.4 mm and 21.8 mm, respectively.
Consider `Cc1cc(C)n(/N=C/c2c(C)nn(-c3ccccc3)c2Cl)c(=O)c1C#N`, for which the “inhibition zone (IZ)” value (in the test with Pseudomonas aeruginosa; in the test with Escherichia coli; in test [1]; in the test with Staphylococcus aureus; with Bacillus subtilis) was “inactive” each time. Further, the zone of inhibition at 10000 µg/mL with Candida albicans stood at 13.2 mm; in the test with Aspergillus fumigatus, 10.3 mm; in the test on Geotrichum candidum it was 11.5 mm.
Turning to `Cc1cc(C)n(N2C(=O)c3c(Br)c(Br)c(Br)c(Br)c3C2=O)c(=O)c1C#N`, the “inhibition zone (IZ)” value (in the test with Pseudomonas aeruginosa; in test [1]) was “inactive” in each case. The zone of inhibition at 10000 µg/mL in the test with Candida albicans was 20.2 mm; in the test with Escherichia coli, 12.6 mm; in the test with Staphylococcus aureus, 26.4 mm; in the test with Aspergillus fumigatus it was 22.5 mm; in the test with Bacillus subtilis, 26.4 mm; with Geotrichum candidum, 23.5 mm.
Turning to `Cc1cc(C)n(N)c(=O)c1C#N`, the zone of inhibition at 10000 µg/mL in the test with Pseudomonas aeruginosa turned out to be 21.4 mm; with Escherichia coli, 22.8 mm; in the test on Staphylococcus aureus, 14 mm; with Bacillus subtilis, 17 mm. For the same molecule, the “inhibition zone (IZ)” value (with Candida albicans; in test [1]; in the test with Aspergillus fumigatus; with Geotrichum candidum) was “inactive” throughout.
On to `Cc1cc(C)n(/N=C/c2cccs2)c(=O)c1C#N`, for which the zone of inhibition at 10000 µg/mL amounted to 14 mm in the test with Pseudomonas aeruginosa; 12 mm in the test with Candida albicans; 14 mm in the test with Staphylococcus aureus; 11 mm in the test on Aspergillus fumigatus; 13 mm with Geotrichum candidum. Besides, the “inhibition zone (IZ)” value (with Escherichia coli; in test [1]; in the test with Bacillus subtilis) was “inactive” each time.
For `Cc1ccc2nc(Cl)c(/C=N/n3c(C)cc(C)c(C#N)c3=O)cc2c1`, the “inhibition zone (IZ)” value (in the test on Pseudomonas aeruginosa; in the test on Escherichia coli; in test [1]; in the test with Staphylococcus aureus; in the test with Bacillus subtilis) was “inactive” in each case. For the same molecule, the zone of inhibition at 10000 µg/mL in the test with Candida albicans is 12.4 mm; in the test on Aspergillus fumigatus, 14.5 mm; with Geotrichum candidum, 13.2 mm.
As for `Cc1ccc2c(c1)cc(/C=N/n1c(C)cc(C)c(C#N)c1=O)c1nnnn12`, the “inhibition zone (IZ)” value (with Pseudomonas aeruginosa; in test [1]) was “inactive” each time. The zone of inhibition at 10000 µg/mL with Candida albicans was 15.4 mm; in the test with Escherichia coli, 11.2 mm; with Staphylococcus aureus, 23.2 mm; in the test with Aspergillus fumigatus, 15.2 mm; in the test with Bacillus subtilis it was 24.3 mm; with Geotrichum candidum it was 18.4 mm.
Consider `COc1ccc(-c2cc(-c3cccs3)nc3sc(C(=O)Nn4c(C)cc(C)c(C#N)c4=O)c(N)c23)cc1`, for which the “inhibition zone (IZ)” value (with Pseudomonas aeruginosa; in the test with Escherichia coli; in test [1]) was “inactive” in each case. Also, the zone of inhibition at 10000 µg/mL in the test with Candida albicans is 10 mm; with Staphylococcus aureus it was 13 mm; with Aspergillus fumigatus it was 11.1 mm; with Bacillus subtilis it was 14.2 mm; in the test with Geotrichum candidum, 14 mm.
With `Cc1cc(C)n(N2C(=O)c3ccccc3C2=O)c(=O)c1C#N`, the “inhibition zone (IZ)” value (in the test with Pseudomonas aeruginosa; in test [1]) was “inactive” each time. Besides, the zone of inhibition at 10000 µg/mL with Candida albicans was determined as 18.2 mm; in the test on Escherichia coli it was 10.8 mm; in the test with Staphylococcus aureus, 24.4 mm; in the test on Aspergillus fumigatus it was 19.2 mm; in the test with Bacillus subtilis, 25.4 mm; in the test with Geotrichum candidum it was 21.4 mm.
As to `Cc1cc(C)n(/N=C/c2ccc(F)cc2)c(=O)c1C#N`, the “inhibition zone (IZ)” value (in the test on Pseudomonas aeruginosa; with Candida albicans; in the test on Escherichia coli; in test [1]; with Aspergillus fumigatus; with Geotrichum candidum) was “inactive” in each case. Also, the zone of inhibition at 10000 µg/mL with Staphylococcus aureus was found to be 14.9 mm; in the test with Bacillus subtilis it was 15.2 mm.
With `Cc1cc(C)n(NC(=O)Nc2ccccc2)c(=O)c1C#N`, the “inhibition zone (IZ)” value (in the test on Pseudomonas aeruginosa; in test [1]) was “inactive” each time. In addition, the zone of inhibition at 10000 µg/mL in the test on Candida albicans turned out to be 7.4 mm; in the test on Escherichia coli, 11.4 mm; with Staphylococcus aureus it was 7.2 mm; in the test with Aspergillus fumigatus, 9.2 mm; in the test with Bacillus subtilis it was 10.4 mm; in the test on Geotrichum candidum, 10.4 mm.
As for `Cc1cc(C)n(/N=C/c2cn(-c3ccccc3)nc2-c2cc3ccccc3o2)c(=O)c1C#N`, the “inhibition zone (IZ)” value (in the test with Pseudomonas aeruginosa; in test [1]) was “inactive” each time. Also, the zone of inhibition at 10000 µg/mL with Candida albicans was 15.5 mm; in the test on Escherichia coli it was 11.5 mm; with Staphylococcus aureus, 21.2 mm; in the test with Aspergillus fumigatus, 14.2 mm; in the test with Bacillus subtilis it was 23.2 mm; with Geotrichum candidum, 16.5 mm.
Regarding `Cc1cc(C)n(/N=C/c2cc3ccccc3nc2Cl)c(=O)c1C#N`, the “inhibition zone (IZ)” value (in the test with Pseudomonas aeruginosa; with Escherichia coli; in test [1]; with Staphylococcus aureus; in the test on Bacillus subtilis) was “inactive” throughout. The zone of inhibition at 10000 µg/mL was determined as 10.2 mm with Candida albicans, 13.3 mm in the test on Aspergillus fumigatus and 12.4 mm in the test with Geotrichum candidum.
Turning to `Cc1cc(C)n(/N=C/c2cc3ccccc3n3nnnc23)c(=O)c1C#N`, the “inhibition zone (IZ)” value (in the test on Pseudomonas aeruginosa; in test [1]) was “inactive” throughout. The zone of inhibition at 10000 µg/mL in the test with Candida albicans amounted to 11.4 mm; in the test with Escherichia coli, 9.3 mm; in the test with Staphylococcus aureus, 18.6 mm; in the test on Aspergillus fumigatus, 11.2 mm; with Bacillus subtilis it was 17.3 mm; in the test with Geotrichum candidum, 13.4 mm.
With `Cc1cc(C)n(NC(=S)Nc2ccccc2)c(=O)c1C#N`, the “inhibition zone (IZ)” value (in the test on Pseudomonas aeruginosa; in the test with Escherichia coli; in test [1]) was “inactive” in each case. The zone of inhibition at 10000 µg/mL amounted to 11 mm with Candida albicans; 15 mm in the test with Staphylococcus aureus; 10.2 mm in the test on Aspergillus fumigatus; 13.5 mm in the test on Bacillus subtilis; 12 mm with Geotrichum candidum.
